Source: ChEMBL document CHEMBL1127319, “CNAD: a potent and specific inhibitor of alcohol dehydrogenase” (J Med Chem, 1994)

Key:
[1] = Michaelis-Menten constant against mammalian malate dehydrogenase (MDH)
How it was run: (§1)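 NAD is varied and the A340 increase from NADH formation is monitored (ε 6.22 mM-1 cm-1). Buffers differ by enzyme: ADH in 0.1 M phosphate, pH 8.0, with ethanol 1.2 mM; GDH in 0.1 M phosphate, pH 7.0, with 10 μM EDTA; LDH and MDH in 0.05 M Tris-HCl, pH 9.0. At least duplicate.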

[2] = test system: NC(=O)c1ccc[n+]([C@@H]2O[C@H](COP(=O)([O-])OP(=O)(O)OC[C@H]3O[C@@H](n4cnc5c(N)ncnc54)[C@H](O)[C@@H]3O)[C@@H](O)[C@H]2O)c1; test: Michaelis-Menten constant against mammalian glutamate dehydrogenase (GDH); how it was run: as §1
[3] = test system: NC(=O)c1ccc[n+]([C@@H]2O[C@H](COP(=O)([O-])OP(=O)(O)OC[C@H]3O[C@@H](n4cnc5c(N)ncnc54)[C@H](O)[C@@H]3O)[C@@H](O)[C@H]2O)c1; test: Michaelis-Menten constant against mammalian lactate dehydrogenase (LDH); conditions: Sus scrofa; how it was run: as §1

Chain of Glutamate dehydrogenase 1, mitochondrial (Bos taurus), P00366 (P00366 whole entry): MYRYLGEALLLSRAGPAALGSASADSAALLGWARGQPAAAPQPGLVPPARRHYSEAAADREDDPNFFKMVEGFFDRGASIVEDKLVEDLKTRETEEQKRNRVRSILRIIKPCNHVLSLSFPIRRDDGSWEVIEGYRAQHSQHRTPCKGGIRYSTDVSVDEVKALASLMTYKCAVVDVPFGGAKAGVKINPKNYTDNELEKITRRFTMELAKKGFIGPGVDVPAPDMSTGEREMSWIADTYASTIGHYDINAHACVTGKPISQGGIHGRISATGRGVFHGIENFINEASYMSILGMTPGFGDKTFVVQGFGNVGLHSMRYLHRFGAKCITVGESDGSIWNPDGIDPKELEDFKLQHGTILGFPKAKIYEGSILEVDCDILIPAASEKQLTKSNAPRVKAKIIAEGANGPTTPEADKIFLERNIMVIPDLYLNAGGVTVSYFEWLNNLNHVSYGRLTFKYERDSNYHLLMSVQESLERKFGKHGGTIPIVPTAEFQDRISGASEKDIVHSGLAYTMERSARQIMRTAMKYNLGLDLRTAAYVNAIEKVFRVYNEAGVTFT

## NC(=O)c1ccc[n+]([C@@H]2O[C@H](COP(=O)([O-])OP(=O)(O)OC[C@H]3O[C@@H](n4cnc5c(N)ncnc54)[C@H](O)[C@@H]3O)[C@@H](O)[C@H]2O)c1
[1]
  Km: 32 µM

## Glutamate dehydrogenase 1, mitochondrial (Bos taurus), P00366
[2]
  Km: 30 µM

## L-lactate dehydrogenase A chain (Homo sapiens) (from UniProt P00338)
[3]
  Km: 141 µM
